Test results taken from ChEMBL document CHEMBL4689842, “EUbOPEN Chemogenomics Library wave 1” (2021).

Test system: Fibroblast
Experiment: Multiplex assay against human fibroblast
Assay type: toxicity, cell-based
Outline: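 Cells stained live at seeding with Hoechst33342, BioTracker Green Microtubule Cytoskeleton Dye, MitoTracker Red and Annexin V Alexa Fluor 680 were imaged on a CQ1 microscope at 37°C and 5% CO2 after compound addition. Their classification by CellPathfinder machine-learning gating ran from Hoechst high-intensity objects versus normal cells, to healthy, pyknosed or fragmented nuclei among normal cells, to mitotic or apoptotic among pyknosed cells. Tubulin, mitochondrial-mass and membrane-permeability phenotypes are per cents of healthy-nucleus cells.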

[1] = 12 h, 1 µM, compound concentration 1 uM, replicate 1
[2] = 12 h, 1 µM, compound concentration 1 uM, replicate 2
[3] = 12 h, 10 µM, compound concentration 10 uM, replicate 1
[4] = 12 h, 10 µM, compound concentration 10 uM, replicate 2
[5] = 24 h, 1 µM, compound concentration 1 uM, replicate 1
[6] = 24 h, 1 µM, compound concentration 1 uM, replicate 2
[7] = 24 h, 10 µM, compound concentration 10 uM, replicate 1
[8] = 24 h, 10 µM, compound concentration 10 uM, replicate 2
[9] = 48 h, 1 µM, compound concentration 1 uM, replicate 1
[10] = 48 h, 1 µM, compound concentration 1 uM, replicate 2
[11] = 48 h, 10 µM, compound concentration 10 uM, replicate 1
[12] = 48 h, 10 µM, compound concentration 10 uM, replicate 2

CCOc1cc2ncc(C#N)c(Nc3ccc(OCc4ccccn4)c(Cl)c3)c2cc1NC(=O)/C=C/CN(C)C [NERATINIB]
Population Apoptotic (%) [1]: 55%
Population Fragmented Nuclei (%) [1]: 21%
Population Healthy Nuclei (%) [1]: 37%
Population Hoechst High Intensity Objects (%) [1]: 14%
Population Membrane Permeable-Phenotype (%) [1]: 25%
Population Mitochondria Different-Phenotype (%) [1]: 13%
Population Mitotic Cells (%) [1]: 44%
Population Normal (%) [1]: 85%
Population Pyknosed Nuclei (%) [1]: 41%
Population Tubulin-Different-Phenotype (%) [1]: 58%
Total Cell Count [1]: 134
Population Apoptotic (%) [2]: 11%
Population Fragmented Nuclei (%) [2]: 9%
Population Healthy Nuclei (%) [2]: 82%
Population Hoechst High Intensity Objects (%) [2]: 8%
Population Membrane Permeable-Phenotype (%) [2]: 4%
Population Mitochondria Different-Phenotype (%) [2]: 18%
Population Mitotic Cells (%) [2]: 88%
Population Normal (%) [2]: 91%
Population Pyknosed Nuclei (%) [2]: 9%
Population Tubulin-Different-Phenotype (%) [2]: 15%
Total Cell Count [2]: 64
Population Apoptotic (%) [3]: 45%
Population Fragmented Nuclei (%) [3]: 25%
Population Healthy Nuclei (%) [3]: 44%
Population Hoechst High Intensity Objects (%) [3]: 34%
Population Membrane Permeable-Phenotype (%) [3]: 7%
Population Mitochondria Different-Phenotype (%) [3]: 1%
Population Mitotic Cells (%) [3]: 54%
Population Normal (%) [3]: 65%
Population Pyknosed Nuclei (%) [3]: 30%
Population Tubulin-Different-Phenotype (%) [3]: 13%
Total Cell Count [3]: 621
Population Apoptotic (%) [4]: 12%
Population Fragmented Nuclei (%) [4]: 35%
Population Healthy Nuclei (%) [4]: 50%
Population Hoechst High Intensity Objects (%) [4]: 27%
Population Mitochondria Different-Phenotype (%) [4]: 16%
Population Mitotic Cells (%) [4]: 87%
Population Normal (%) [4]: 72%
Population Pyknosed Nuclei (%) [4]: 13%
Population Tubulin-Different-Phenotype (%) [4]: 42%
Total Cell Count [4]: 109
Population Apoptotic (%) [5]: 64%
Population Fragmented Nuclei (%) [5]: 21%
Population Healthy Nuclei (%) [5]: 40%
Population Hoechst High Intensity Objects (%) [5]: 18%
Population Membrane Permeable-Phenotype (%) [5]: 32%
Population Mitochondria Different-Phenotype (%) [5]: 11%
Population Mitotic Cells (%) [5]: 35%
Population Normal (%) [5]: 81%
Population Pyknosed Nuclei (%) [5]: 37%
Population Tubulin-Different-Phenotype (%) [5]: 53%
Total Cell Count [5]: 129
Population Apoptotic (%) [6]: 23%
Population Fragmented Nuclei (%) [6]: 9%
Population Healthy Nuclei (%) [6]: 76%
Population Hoechst High Intensity Objects (%) [6]: 5%
Population Membrane Permeable-Phenotype (%) [6]: 5%
Population Mitochondria Different-Phenotype (%) [6]: 6%
Population Mitotic Cells (%) [6]: 76%
Population Normal (%) [6]: 94%
Population Pyknosed Nuclei (%) [6]: 14%
Population Tubulin-Different-Phenotype (%) [6]: 11%
Total Cell Count [6]: 73
Population Apoptotic (%) [7]: 52%
Population Fragmented Nuclei (%) [7]: 25%
Population Healthy Nuclei (%) [7]: 48%
Population Hoechst High Intensity Objects (%) [7]: 39%
Population Membrane Permeable-Phenotype (%) [7]: 3%
Population Mitochondria Different-Phenotype (%) [7]: 3%
Population Mitotic Cells (%) [7]: 47%
Population Normal (%) [7]: 60%
Population Pyknosed Nuclei (%) [7]: 26%
Population Tubulin-Different-Phenotype (%) [7]: 15%
Total Cell Count [7]: 651
Population Apoptotic (%) [8]: 12%
Population Fragmented Nuclei (%) [8]: 36%
Population Healthy Nuclei (%) [8]: 49%
Population Hoechst High Intensity Objects (%) [8]: 26%
Population Membrane Permeable-Phenotype (%) [8]: 10%
Population Mitochondria Different-Phenotype (%) [8]: 14%
Population Mitotic Cells (%) [8]: 87%
Population Normal (%) [8]: 73%
Population Pyknosed Nuclei (%) [8]: 14%
Population Tubulin-Different-Phenotype (%) [8]: 34%
Total Cell Count [8]: 124
Population Apoptotic (%) [9]: 61%
Population Fragmented Nuclei (%) [9]: 36%
Population Healthy Nuclei (%) [9]: 45%
Population Hoechst High Intensity Objects (%) [9]: 18%
Population Membrane Permeable-Phenotype (%) [9]: 26%
Population Mitochondria Different-Phenotype (%) [9]: 6%
Population Mitotic Cells (%) [9]: 38%
Population Normal (%) [9]: 81%
Population Pyknosed Nuclei (%) [9]: 18%
Population Tubulin-Different-Phenotype (%) [9]: 51%
Total Cell Count [9]: 122
Population Apoptotic (%) [10]: 33%
Population Fragmented Nuclei (%) [10]: 20%
Population Healthy Nuclei (%) [10]: 76%
Population Hoechst High Intensity Objects (%) [10]: 12%
Population Membrane Permeable-Phenotype (%) [10]: 9%
Population Mitochondria Different-Phenotype (%) [10]: 4%
Population Mitotic Cells (%) [10]: 66%
Population Normal (%) [10]: 87%
Population Pyknosed Nuclei (%) [10]: 2%
Population Tubulin-Different-Phenotype (%) [10]: 14%
Total Cell Count [10]: 123
Population Apoptotic (%) [11]: 55%
Population Fragmented Nuclei (%) [11]: 28%
Population Healthy Nuclei (%) [11]: 42%
Population Hoechst High Intensity Objects (%) [11]: 42%
Population Membrane Permeable-Phenotype (%) [11]: 5%
Population Mitochondria Different-Phenotype (%) [11]: 4%
Population Mitotic Cells (%) [11]: 44%
Population Normal (%) [11]: 57%
Population Pyknosed Nuclei (%) [11]: 28%
Population Tubulin-Different-Phenotype (%) [11]: 11%
Total Cell Count [11]: 626
Population Apoptotic (%) [12]: 62%
Population Fragmented Nuclei (%) [12]: 24%
Population Healthy Nuclei (%) [12]: 56%
Population Hoechst High Intensity Objects (%) [12]: 48%
Population Membrane Permeable-Phenotype (%) [12]: 2%
Population Mitochondria Different-Phenotype (%) [12]: 1%
Population Mitotic Cells (%) [12]: 37%
Population Normal (%) [12]: 51%
Population Pyknosed Nuclei (%) [12]: 19%
Population Tubulin-Different-Phenotype (%) [12]: 18%
Total Cell Count [12]: 814
